Converted amounts (≈) assume the structure as drawn. The source made the active and inactive calls. The calls are words filed in the database; no cut-off is given here.
Key:
[1] = fT>MIC required for inducing 1-log killing effect in methicillin-resistant Staphylococcus aureus TL-3677-infected mouse; format: functional
[2] = Protein binding in mouse serum at 100 ug/ml by ultrafiltration method; format: ADME, cell-free; conditions: read-out: PB (converted)
[3] = tested on: Staphylococcus aureus; test: Antibacterial activity against methicillin-resistant Staphylococcus aureus SP-12249 by broth microdilution method; format: functional
Procedure, shortened: (§1)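 CLSI broth microdilution in cation-adjusted Mueller-Hinton broth; final inoculum approx. 10^5 CFU/well.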

[4] = tested on: Enterococcus faecium; test: Antibacterial activity against vancomycin-resistant Enterococcus faecium TL-3621 by broth microdilution method; format: functional; procedure, shortened: as §1
[5] = fT>MIC required for inducing 1-log killing effect in vancomycin-resistant Enterococcus faecium TL-3621-infected mouse; format: functional
Procedure, shortened: (§2)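 Neutropenic ICR mice (cyclophosphamide), thighs inoculated with ~10^5–10^6 CFU/ml in BHIB with 1% carrageenan 2 h before therapy. Total 2.5–640 mg/kg sc over 24 h in 1–12 doses, with cilastatin 100 mg/kg.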

[6] = fT>MIC required for inducing 1-log killing effect in methicillin-resistant Staphylococcus aureus SP-12249-infected mouse; format: functional
[7] = fT>MIC required for bacteriostatic effect in methicillin-resistant Staphylococcus aureus SP-12249-infected mouse; format: functional
[8] = tested on: Enterococcus faecium; test: Antibacterial activity against vancomycin-resistant Enterococcus faecium TL-3273 by broth microdilution method; format: functional; procedure, shortened: as §1
[9] = fT>MIC required for bacteriostatic effect in vancomycin-resistant Enterococcus faecium TL-3273-infected mouse; format: functional; procedure, shortened: as §2
[10] = tested on: Staphylococcus aureus; test: Antibacterial activity against methicillin-resistant Staphylococcus aureus TL-3677 by broth microdilution method; format: functional; procedure, shortened: as §1
[11] = Protein binding in mouse serum at 10 ug/ml by ultrafiltration method; format: ADME, cell-free; conditions: read-out: PB (converted)
[12] = Protein binding in mouse serum at 30 ug/ml by ultrafiltration method; format: ADME, cell-free; conditions: read-out: PB (converted)
[13] = tested on: Enterococcus faecium; test: Antibacterial activity against vancomycin-resistant Enterococcus faecium TL-3273 infected in ICR mouse assessed as reduction in bacterial burden at 2.5 to 640 mg/kg, sc in presence of 1% carrageenan; format: functional, organism-based
Procedure, shortened: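 Male ICR mice made neutropenic with cyclophosphamide sc (150 mg/kg day −4, 100 mg/kg day −1). Thighs inoculated with ~10^5–10^6 CFU/ml in BHIB plus 1% carrageenan, 2 h before therapy. Total 2.5–640 mg/kg sc over 24 h in 1–12 divided doses, each with cilastatin 100 mg/kg. Thighs homogenised at 24 h, CFU plated; two mice (four thighs) per group.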

[14] = fT>MIC required for inducing 2-log killing effect in vancomycin-resistant Enterococcus faecium TL-3621-infected mouse; format: functional; procedure, shortened: as §2
[15] = fT>MIC required for inducing 2-log killing effect in vancomycin-resistant Enterococcus faecium TL-3273-infected mouse; format: functional; procedure, shortened: as §2
[16] = tested on: Enterococcus faecium; test: Antibacterial activity against vancomycin-resistant Enterococcus faecium TL-3273 at 0.5 to 8 ug/mL by time-kill analysis in presence of 1% carrageenan; format: functional, organism-based
[17] = fT>MIC required for inducing 1-log killing effect in vancomycin-resistant Enterococcus faecium TL-3273-infected mouse; format: functional; procedure, shortened: as §2
[18] = fT>MIC required for bacteriostatic effect in methicillin-resistant Staphylococcus aureus TL-3677-infected mouse; format: functional
[19] = fT>MIC required for inducing 2-log killing effect in methicillin-resistant Staphylococcus aureus SP-12249-infected mouse; format: functional
[20] = fT>MIC required for bacteriostatic effect in vancomycin-resistant Enterococcus faecium TL-3621-infected mouse; format: functional; procedure, shortened: as §2
[21] = fT>MIC required for inducing 2-log killing effect in methicillin-resistant Staphylococcus aureus TL-3677-infected mouse; format: functional

Question: For `C[C@H]1C=C(c2csc(SC3=C(C(=O)O)N4C(=O)[C@H]([C@@H](C)O)[C@H]4[C@H]3C)n2)CN1` [RAZUPENEM], which “fT>MIC” value [1] is on record?
Answer: 27%

Question: What about the fraction unbound at 100 ug/ml [2] of the same compound?
Answer: 0.22

Question: And the MIC [3]?
Answer: 1 µg/mL (≈ 2.45 µM)

Question: What about the MIC [4] of the same compound?
Answer: 2 µg/mL (≈ 4.91 µM)

Question: What about the “fT>MIC” value [5] of the same compound?
Answer: 14%

Question: What about the “fT>MIC” value [6] of the same compound?
Answer: 30%

Question: And the “fT>MIC” value [7]?
Answer: 23%

Question: And the MIC [8]?
Answer: 2 µg/mL (≈ 4.91 µM)

Question: And the “fT>MIC” value [9]?
Answer: 9%

Question: And the MIC [10]?
Answer: 0.12 µg/mL (≈ 0.294 µM)

Question: And the fraction unbound at 10 ug/ml [11]?
Answer: 0.25

Question: And the fraction unbound at 30 ug/ml [12]?
Answer: 0.24

Question: And the Activity [13]?
Answer: Active

Question: And the “fT>MIC” value [14]?
Answer: 19%

Question: What about the “fT>MIC” value [15] of the same compound?
Answer: 16%

Question: What about the Activity [16] of the same compound?
Answer: Active

Question: And the “fT>MIC” value [17]?
Answer: 12%

Question: What about the “fT>MIC” value [18] of the same compound?
Answer: 23%

Question: And the “fT>MIC” value [19]?
Answer: 37%

Question: And the “fT>MIC” value [20]?
Answer: 10%

Question: What about the “fT>MIC” value [21] of the same compound?
Answer: 32%

— ChEMBL document CHEMBL1649548, “Pharmacodynamics of SMP-601 (PTZ601) against vancomycin-resistant Enterococcus faecium and methicillin-resistant Staphylococcus aureus in neutropenic murine thigh infection models” (Antimicrob Agents Chemother, 2009)
